ChEMBL document CHEMBL5532753, “Bipyraloxifene - a modified raloxifene vector against triple-negative breast cancer” (RSC Med Chem, 2024)
Calls of active or inactive are those of the source. The calls are words filed in the database; no cut-off is given here.

Experiments:
[1] = test system: MDA-MB-231; assay: Induction of apoptosis in human MDA-MB-231 cells assessed as early apoptotic cells at IC50 concentration incubated for 72 hrs by Annexin V/propidium iodide staining based flow cytometry analysis (reference value: 0.72 %); type: functional
[2] = test system: U-251; assay: Antiproliferative activity against human U-251 cells assessed as reduction in cell viability by measuring number of adherent cells incubated for 72 hrs by crystal violet staining based assay; type: functional; conditions: U-251, 72 h
Outline: (§1)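 Adherent tumour lines grown in HEPES-buffered RPMI-1640 with 10% heat-inactivated FCS, 2 mM L-glutamine, 0.01% sodium pyruvate, penicillin/streptomycin, 37 °C, 5% CO2. Seeding per well: MCF-7 7 × 10³, MDA-MB-231 4 × 10³, MDA-MB-361 6 × 10³, U251 2 × 10³. Cells seeded overnight, then exposed to a dose range for 72 h from 20 mM DMSO stocks diluted in medium. Washed, fixed, read by MTT or CV. IC50 given as mean ± SD of at least three independent experiments.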

[3] = test system: MDA-MB-231; assay: Induction of apoptosis in human MDA-MB-231 cells assessed as viable cells at IC50 concentration incubated for 72 hrs by Annexin V/propidium iodide staining based flow cytometry analysis (reference value: 95.0 %); type: functional
[4] = test system: MDA-MB-231; assay: Induction of apoptosis in human MDA-MB-231 cells assessed as abnormal cell size incubated for 72 hrs by propidium iodide staining based fluorescence microscopy analysis; type: functional
[5] = test system: U-251; assay: Antiproliferative activity against human U-251 cells assessed as reduction in cell viability by measuring total mitochondrial respiration incubated for 72 hrs by MTT assay; type: functional, cell-based; conditions: U-251, 72 h; outline: as §1
[6] = Cytotoxicity against mouse Peritoneal exudate cell assessed as reduction in cell viability by measuring number of adherent cells incubated for 72 hrs by crystal violet staining based assay; type: toxicity
Outline: (§2)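 Mouse peritoneal exudate cells were exposed to a dose range for 72 h, and viability was read by MTT (mitochondrial respiration) or CV (adherent cells). Compounds came from 20 mM DMSO stocks diluted in medium. IC50 given as mean ± SD.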

[7] = test system: MDA-MB-231; assay: Induction of apoptosis in human MDA-MB-231 cells assessed as abnormal cell shape incubated for 72 hrs by propidium iodide staining based fluorescence microscopy analysis; type: functional
[8] = test system: MDA-MB-231; assay: Antiproliferative activity against human MDA-MB-231 cells assessed as reduction in cell viability by measuring number of adherent cells incubated for 72 hrs by crystal violet staining based assay; type: functional; conditions: MDA-MB-231, 72 h; outline: as §1
[9] = test system: MCF7; assay: Antiproliferative activity against human MCF7 cells assessed as reduction in cell viability by measuring number of adherent cells incubated for 72 hrs by crystal violet staining based assay; type: functional; conditions: MCF7, 72 h; outline: as §1
[10] = test system: MDA-MB-231; assay: Antiproliferative activity against human MDA-MB-231 cells assessed as reduction in cell viability by measuring total mitochondrial respiration incubated for 72 hrs by MTT assay; type: functional, cell-based; conditions: MDA-MB-231, 72 h; outline: as §1
[11] = test system: MDA-MB-231; assay: Induction of RNS production in human MDA-MB-231 cells assessed as oxidative burst incubated for 72 hrs by DHR staining based flow cytometry analysis; type: functional, cell-based
Outline: (§3)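 MDA-MB-231 cells were treated for 72 h, then pre-stained with 1 µM dihydrorhodamine 123 for 20 min at 37 °C. After PBS washing and trypsinisation, ROS/RNS were read by flow cytometry.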

[12] = Cytotoxicity against mouse Peritoneal exudate cell assessed as reduction in cell viability by measuring total mitochondrial respiration incubated for 72 hrs by MTT assay; type: toxicity, cell-based; conditions: peritoneal exudate cells; outline: as §2
[13] = test system: MDA-MB-231; assay: Antiproliferative activity against human MDA-MB-231 cells assessed as reduction in cell viability at IC50 concentration incubated for 72 hrs in presence of chloroquine by crystal violet staining based assay; type: functional
[14] = test system: MDA-MB-231; assay: Induction of ROS production in human MDA-MB-231 cells assessed as oxidative burst incubated for 72 hrs by DHR staining based flow cytometry analysis; type: functional, cell-based; outline: as §3
[15] = Selectivity index, ratio of IC50 for cytotoxicity against mouse Peritoneal exudate cell assessed as reduction in cell viability by measuring number of adherent cells to IC50 for antiproliferative activity against human MDA-MB-231 cells assessed as reduction in cell viability by measuring number of adherent cells; type: toxicity, cell-based; conditions: mouse peritoneal exudate cells versus human MDA-MB-231 cells, read-out: Ratio IC50
Outline: (§4)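 Selectivity index is the IC50 in normal mouse peritoneal exudate cells divided by the IC50 in MDA-MB-231. Both IC50s come from 72 h dose-range treatment, read by the same assay: CV (adherent cells) or MTT (mitochondrial respiration).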

[16] = test system: MDA-MB-231; assay: Induction of apoptosis in human MDA-MB-231 cells assessed as increase in cell nuclei incubated for 72 hrs by propidium iodide staining based fluorescence microscopy analysis; type: functional
[17] = test system: MCF7; assay: Antiproliferative activity against human MCF7 cells assessed as reduction in cell viability by measuring total mitochondrial respiration incubated for 72 hrs by MTT assay; type: functional, cell-based; conditions: MCF7, 72 h; outline: as §1
[18] = test system: MDA-MB-231; assay: Induction of autophagy in human MDA-MB-231 cells assessed as increase in granularity of the cellular cytoplasm at IC50 concentration incubated for 72 hrs by flow cytometric analysis
[19] = test system: MDA-MB-231; assay: Induction of autophagy in human MDA-MB-231 cells at IC50 concentration incubated for 72 hrs by acridine orange staining based flow cytometry analysis; type: functional, cell-based
[20] = test system: MDA-MB-231; assay: Induction of apoptosis in human MDA-MB-231 cells assessed as late apoptotic cells at IC50 concentration incubated for 72 hrs by Annexin V/propidium iodide staining based flow cytometry analysis (reference value: 3.19 %); type: functional
[21] = test system: MDA-MB-231; assay: Induction of apoptosis in human MDA-MB-231 cells assessed as necrotic cells at IC50 concentration incubated for 72 hrs by Annexin V/propidium iodide staining based flow cytometry analysis (reference value: 1.11 %); type: functional
[22] = test system: MDA-MB-231; assay: Antiproliferative activity against human MDA-MB-231 cells assessed as reduction in cell viability at IC50 concentration incubated for 72 hrs in presence of 3-MA by crystal violet staining based assay; type: functional
[23] = test system: MDA-MB-231; assay: Induction of apoptosis in human MDA-MB-231 cells assessed as caspase activation incubated for 72 hrs by Apostat staining based flow cytometry analysis; type: functional, cell-based
[24] = test system: MDA-MB-361; assay: Antiproliferative activity against human MDA-MB-361 cells assessed as reduction in cell viability by measuring number of adherent cells incubated for 72 hrs by crystal violet staining based assay; type: functional; conditions: MDA-MB-361, 72 h; outline: as §1
[25] = Selectivity index, ratio of IC50 for cytotoxicity against mouse Peritoneal exudate cell assessed as reduction in cell viability by measuring total mitochondrial respiration to IC50 for antiproliferative activity against human MDA-MB-231 cells assessed as reduction in cell viability by measuring total mitochondrial respiration; type: toxicity, cell-based; conditions: mouse peritoneal exudate cells versus human MDA-MB-231 cells, read-out: Ratio IC50; outline: as §4
[26] = test system: MDA-MB-231; assay: Induction of apoptosis in human MDA-MB-231 cells assessed as chromatin condensation incubated for 72 hrs by propidium iodide staining based fluorescence microscopy analysis; type: functional, cell-based
[27] = test system: MDA-MB-361; assay: Antiproliferative activity against human MDA-MB-361 cells assessed as reduction in cell viability by measuring total mitochondrial respiration incubated for 72 hrs by MTT assay; type: functional, cell-based; conditions: MDA-MB-361, 72 h; outline: as §1

## COc1ccc(-c2sc3cc(OC)ccc3c2C(=O)c2ccc(OCc3ccnc(-c4ccccn4)c3)cc2)cc1
[1]
  Activity: 29.3%
[2]
  IC50: 2.6 µM
[3]
  Activity: 46.4%
[4]
  Activity: Active
[5]
  IC50: 2.2 µM
[6]
  IC50 at 72 h: 18.9 µM
[7]
  Activity: Active
[8]
  IC50: 1.5 µM
[9]
  IC50: 2.4 µM
[10]
  IC50: 1.6 µM
[11]
  Activity: Active
[12]
  IC50 at 72 h: 15.4 µM
[13]
  Activity: Active
[14]
  Activity: Active
[15]
  selectivity ratio: 12.6
[16]
  Activity: Active
[17]
  IC50: 2.15 µM
[18]
  Activity: Active
[19]
  Activity: Active
[20]
  Activity: 23.3%
[21]
  Activity: 1.01%
[22]
  Activity: Active
[23]
  Activity: Active
[24]
  IC50: > 100 µM
[25]
  selectivity ratio: 9.5
[26]
  Activity: Active
[27]
  IC50: 6.3 µM

## O=C(c1ccc(OCCN2CCCCC2)cc1)c1c(-c2ccc(O)cc2)sc2cc(O)ccc12 [RALOXIFENE]
[1]
  Activity: 20.6%
[2]
  IC50: 23.4 µM
[3]
  Activity: 67%
[4]
  Activity: Active
[5]
  IC50: 19.2 µM
[6]
  IC50 at 72 h: 20.4 µM
[7]
  Activity: Active
[8]
  IC50: 22 µM
[9]
  IC50: 21.4 µM
[10]
  IC50: 19.1 µM
[11]
  Activity: Active
[12]
  IC50 at 72 h: 18.3 µM
[13]
  Activity: Active
[14]
  Activity: Active
[16]
  Activity: Active
[17]
  IC50: 16.8 µM
[18]
  Activity: Active
[19]
  Activity: Active
[20]
  Activity: 11.5%
[21]
  Activity: 0.93%
[22]
  Activity: Active
[23]
  Activity: Active
[24]
  IC50: 38.9 µM
[26]
  Activity: Active
[27]
  IC50: 22.2 µM
